Results reported in article PMC5768141 (Journal of natural products, 2017).

Experiments:
OVSAHO cells [1] = assay: Immunoblot analysis with densitometry; format: cell-based, human; conditions: for ERK activation (phosphorylated ERK): 100 nM; for p21 protein expression: western blot; for Cleaved PARP expression level: western blot densitometry
[2] = system: Na^+/K^+-ATPase (adenosine 5′-triphosphatase from porcine cerebral cortex); assay: Na^+/K^+-ATPase activity assay; format: biochemical; conditions: various concentrations, 15 min at 37 °C
Method in brief: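 The Na+/K+-ATPase from porcine cerebral cortex, in assay buffer, was mixed with DMSO or test compound in DMSO, and ATP was added to start the reaction. After 15 min at 37 °C, ADP-Glo reagent stopped the reaction and depleted ATP over 40 min at room temperature. Detection reagent then converted ADP to ATP over 60 min, and ATP was read by luciferin/luciferase luminescence.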

OVCAR3 cells [3] = assay: Immunoblot analysis with densitometry; format: cell-based, human; conditions: for ERK activation (phosphorylated ERK) / p53 expression: OVCAR3, 100 nM; for p53 expression: 72 h; for Bcl-xL expression / Cleaved PARP level / Cleaved caspase 3 level / Mcl-1 expression / p21 protein expression: OVCAR3, western blot densitometry
Method in brief: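 OVCAR3 cells exposed to test compound (100 nM, 72 h). Lysed in RIPA buffer on ice for 15 min, then spun at 14,000 g, 4 °C, 15 min. Protein quantified by BCA; 25 μg per lane run on SDS-PAGE and transferred to PVDF. Blocked in 5% milk/TBST for 1 h at RT, primary antibody overnight at 4 °C, secondary 30 min. Chemiluminescent detection, ImageJ densitometry, n = 3.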

OVCAR3 cells [4] = assay: Clonogenic assay; format: cell-based, human; conditions: OVCAR3, 21 days, treated every three days
Method in brief: (§1)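 Cells in RPMI 1640 with 10% FBS were plated at 200 cells per 60 mm dish and grown 21 days. Test compound or solvent control was given every three days. Colonies were fixed with 4% (w/v) paraformaldehyde, stained with 0.04% (w/v) crystal violet for 30 min at room temperature, imaged and counted by image analysis. Three biological replicates.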

[5] = system: normal human colon CCD-112CoN cells; conditions: cited from earlier work
[6] = system: MDA-MB-231 breast cancer cells; conditions: cited from earlier work
[7] = system: MOE^LOW murine oviductal epithelial cells; assay: Cell viability assay; format: cell-based; conditions: Mus musculus, 72 h, read-out: IC50 against MOE^LOW
[8] = system: normal human peripheral blood mononuclear cells; conditions: cited from earlier work
[9] = system: MOE^HIGH murine oviductal epithelial cells; assay: Cell viability assay; format: cell-based; conditions: Mus musculus, 72 h, read-out: IC50 against MOE^HIGH
OVSAHO cells [10] = assay: Clonogenic assay; format: cell-based, human; conditions: 21 days, treated every three days
Method in brief: as §1

[11] = system: OVCAR3 human ovarian cancer cells; assay: Cell viability assay; format: cell-based; conditions: OVCAR-3, 72 h, read-out: IC50 against OVCAR3
OVCAR3 cells [12] = assay: Soft agar colony formation assay; format: cell-based, human; conditions: OVCAR3, 21 days, vs DMSO control
Method in brief: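 OVCAR3 cells, cultured in RPMI 1640 with 10% FBS, were suspended at 1.5 × 10^4 cells in 0.35% w/v top agar over a 0.5% w/v base agar layer. They were grown 21 days with the medium changed every three days. Colonies were imaged by microscopy and counted by image analysis. Three biological replicates.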

[13] = system: OVCAR3 ovarian cancer cells; conditions: cited from earlier work
OVCAR3 cells [14] = assay: Cell cycle assay; format: cell-based, human; conditions: OVCAR3, 72 h
OVCA432 cells = assay: Immunoblot analysis; format: cell-based, human
OVSAHO cells [15] = assay: Soft agar colony formation assay; format: cell-based, human; conditions: 21 days, vs DMSO control
Method in brief: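 OVSAHO cells (1.5 × 104) suspended in 0.35% w/v agar over a 0.5% w/v base agar layer, with test compound or solvent control. Grown 21 days with medium changed every three days. Colonies imaged by microscopy and counted by image analysis; three biological replicates.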

OVCAR8 cells = assay: Cell viability assay; format: cell-based; conditions: Homo sapiens, OVCAR-8, 72 h, read-out: IC50 against OVCAR8
HT-29 colon cancer cells = conditions: cited from earlier work
KB nasopharyngeal cells = conditions: cited from earlier work
hERG channels = conditions: cited from earlier work

Structure (SMILES) | ERK activation (phosphorylated ERK) (OVSAHO cells [1]) | p21 protein expression (OVSAHO cells [1]) | Cleaved PARP expression level (OVSAHO cells [1]) | ERK activation (phosphorylated ERK) (OVCAR3 cells [3]) | p53 expression (OVCAR3 cells [3]) | Bcl-xL expression (OVCAR3 cells [3]) | Cleaved PARP level (OVCAR3 cells [3]) | Cleaved caspase 3 level (OVCAR3 cells [3]) | Mcl-1 expression (OVCAR3 cells [3]) | p21 protein expression (OVCAR3 cells [3]) | IC50 [7] | IC50 [9] | Cell cycle distribution (OVCAR3 cells [14]) | p53 expression (OVCA432 cells) | other results
CO[C@H]1[C@H](O[C@H]2CC[C@]3(C=O)[C@H]4CC[C@]5(C)[C@@H](C6=CC(=O)OC6)CC[C@]5(O)[C@@H]4CC[C@]3(O)C2)O[C@H](C)[C@H](O)[C@@H]1OC [(+)-strebloside, (+)-Strebloside] | induced activation of ERK | significant increase in p21 expression | higher than the levels in control cells | induced activation of ERK | disappearance of p53 | decrease in Bcl-xL after treatment was not statistically significant | significantly higher levels of cleaved PARP | significant increase in cleaved caspase 3 | expressed less Mcl-1 than control cells | expressed more p21 protein than the control | > 50 µM | > 50 µM | induced an accumulation of cells in the G2/M phase | decreased expression of p53 | Inhibition of Na^+/K^+-ATPase activity [2]: inhibited Na^+/K^+-ATPase activity in a concentration-dependent manner; 2D colony formation (OVCAR3 cells [4]): neither OVCAR3 nor OVSAHO cells formed colonies; Toxicity compared with digoxin [5]: not as toxic as digoxin; In vivo potency in hollow fiber assay [6]: significant potency in vivo; Toxicity compared with digoxin [8]: not as toxic as digoxin; 2D colony formation (OVSAHO cells [10]): neither OVCAR3 nor OVSAHO cells formed colonies; IC50 [11]: 0.134 µM; Soft agar colony formation (anchorage-independent growth) (OVCAR3 cells [12]): formed significantly less soft agar colonies than a DMSO control; In vivo potency in hollow fiber assay [13]: significant potency in vivo; Soft agar colony formation (anchorage-independent growth) (OVSAHO cells [15]): no difference was detected; IC50 (OVCAR8 cells): 0.0911 µM; Cytotoxicity (HT-29 colon cancer cells): potent cytotoxicity; Cytotoxicity (KB nasopharyngeal cells): potent cytotoxicity
C[C@H]1O[C@@H](O[C@H]2[C@@H](O)C[C@H](O[C@H]3[C@@H](O)C[C@H](O[C@H]4CC[C@@]5(C)[C@H](CC[C@@H]6[C@@H]5CC[C@]5(C)[C@@H](C7=CC(=O)OC7)CC[C@]65O)C4)O[C@@H]3C)O[C@@H]2C)C[C@H](O)[C@@H]1O [digitoxin, reference compound] | induced activation of ERK | significant increase in p21 expression | higher than the levels in control cells | induced activation of ERK | disappearance of p53 | decrease in Bcl-xL after treatment was not statistically significant | significantly higher levels of cleaved PARP | significant increase in cleaved caspase 3 | expressed less Mcl-1 than control cells | expressed more p21 protein than the control | > 50 µM | > 50 µM | accumulation of cells in the G2/M phase | decreased expression of p53 | Interaction with hERG channels and hERG trafficking (hERG channels): reported to interact with hERG channels and hERG trafficking
